This passage reports IC50, ED50 and inhibition results from ChEMBL document CHEMBL1127381, “Synthesis and 5-lipoxygenase inhibitory activities of some novel 2-substituted 5-benzofuran hydroxamic acids” (J Med Chem, 1994).

In experiment [1] the target is T1, Polyunsaturated fatty acid 5-lipoxygenase (Rattus norvegicus, UniProt P12527).
T1 sequence (P12527 whole entry): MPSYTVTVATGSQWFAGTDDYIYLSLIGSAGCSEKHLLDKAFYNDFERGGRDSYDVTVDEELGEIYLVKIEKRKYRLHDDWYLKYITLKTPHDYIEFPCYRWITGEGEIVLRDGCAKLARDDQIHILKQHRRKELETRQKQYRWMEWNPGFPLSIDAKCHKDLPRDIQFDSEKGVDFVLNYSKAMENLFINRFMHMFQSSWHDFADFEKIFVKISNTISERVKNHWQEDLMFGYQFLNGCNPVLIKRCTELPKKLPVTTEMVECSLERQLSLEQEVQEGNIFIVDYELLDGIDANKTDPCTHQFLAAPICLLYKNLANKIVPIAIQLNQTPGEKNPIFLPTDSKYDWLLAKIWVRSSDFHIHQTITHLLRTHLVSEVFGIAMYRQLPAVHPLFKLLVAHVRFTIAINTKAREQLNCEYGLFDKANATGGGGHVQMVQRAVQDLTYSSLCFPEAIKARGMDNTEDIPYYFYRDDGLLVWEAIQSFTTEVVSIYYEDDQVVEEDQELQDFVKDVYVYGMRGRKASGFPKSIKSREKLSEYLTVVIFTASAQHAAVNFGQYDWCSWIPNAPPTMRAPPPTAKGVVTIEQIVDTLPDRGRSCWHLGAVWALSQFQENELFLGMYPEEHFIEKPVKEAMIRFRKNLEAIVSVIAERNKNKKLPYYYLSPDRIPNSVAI
Description: In vitro inhibition of 5-lipoxygenase (5-HETE) derived from the 9000xg supernatant of RBL broken cell assay. It is filed as cell-based. In a few lines:
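RBL-1 cells grown in suspension, washed, suspended at 5 × 10^7 cells/mL in NaHPO4/CaCl2 buffer, homogenized at 0 °C, spun 9000g for 50 min. Supernatant preincubated with compound 5 min at 37 °C, then [14C]arachidonic acid added and incubated 20 min at 37 °C. Reaction stopped with 2 N formic acid. 5-HETE formation measured radiometrically.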

Experiment [2] deals with T2, Polyunsaturated fatty acid 5-lipoxygenase (Mus musculus) (UniProt P48999).
T2 sequence (whole entry): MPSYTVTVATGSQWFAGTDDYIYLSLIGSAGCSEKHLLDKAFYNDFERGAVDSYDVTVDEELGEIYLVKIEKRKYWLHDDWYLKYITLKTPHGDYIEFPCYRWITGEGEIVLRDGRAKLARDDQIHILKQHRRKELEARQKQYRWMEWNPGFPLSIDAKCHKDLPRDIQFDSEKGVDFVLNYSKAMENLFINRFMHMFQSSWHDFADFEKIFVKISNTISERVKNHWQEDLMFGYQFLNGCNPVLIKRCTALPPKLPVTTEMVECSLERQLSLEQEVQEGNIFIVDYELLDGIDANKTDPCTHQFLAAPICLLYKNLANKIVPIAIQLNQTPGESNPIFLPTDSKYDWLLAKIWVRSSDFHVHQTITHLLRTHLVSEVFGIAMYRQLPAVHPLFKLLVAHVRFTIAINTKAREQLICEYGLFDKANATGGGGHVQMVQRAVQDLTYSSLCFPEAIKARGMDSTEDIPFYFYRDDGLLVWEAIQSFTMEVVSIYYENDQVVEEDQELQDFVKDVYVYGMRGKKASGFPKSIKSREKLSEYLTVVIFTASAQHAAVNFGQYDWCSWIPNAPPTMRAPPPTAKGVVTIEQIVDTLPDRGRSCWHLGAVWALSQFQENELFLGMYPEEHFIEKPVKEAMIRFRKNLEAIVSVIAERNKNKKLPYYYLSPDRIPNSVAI
Nature of the experiment: In vivo inhibition of 5-lipoxygenase (LTC4) in the mouse zymosan peritonitis assay at an oral dose of 30 mg/Kg. It is filed as functional, organism-based. The method in brief:
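Male CD-1 mice (18–25 g) given compound orally in PEG 200. Zymosan-A (3 mg in 0.9% saline) injected ip 1 h later. Mice killed 15 min after zymosan; peritoneum lavaged with 10 μM indomethacin. Fluid extracted in cold 95% ethanol and dried. LTC4 measured by [3H]RIA on 1:20 dilution. Values are mean percent inhibition per animal ± SEM.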

`CC(=O)N(O)C(C)c1ccc2oc(-c3ccccc3)cc2c1` (configuration not stated): in experiment [1], half-maximal inhibition (IC50) required 490 nM. In addition, the ED50 – broadly, the midpoint of the dose-response relation – in experiment [2] is 22.1 mg/kg.

Take `CC(c1ccc2oc(-c3ccccc3)cc2c1)N(O)C(=O)CO` (configuration not stated): inhibition in experiment [1] was half-maximal at 700 nM (IC50). Moreover, the ED50 in experiment [2] is 27.5 mg/kg.

For the compound `CCCCc1cc2cc(C(C)N(O)C(=O)CCCC(=O)OC)ccc2o1` (configuration not stated), the IC50 (usually the concentration needed to halve the response being measured) in experiment [1] was determined as 50 nM. Moreover, in experiment [2], the inhibition (usually the drop in the measured response relative to a control, in per cent) was 28.6%.

Consider `CC(=O)N(O)C(C)c1ccc(OCCc2ccccc2)cc1` (configuration not stated), for which, in experiment [1], the IC50 came out at 410 nM.

In experiment [1], `CC(c1ccc2oc(-c3ccccc3)cc2c1)N(O)C(=O)c1ccco1` (configuration not stated) yielded an IC50 of 40 nM. This compound showed an inhibition in experiment [2] of 32.9%.

With `CC(c1ccc2oc(-c3ccccc3)cc2c1)N(O)C(N)=O` (configuration not stated), in experiment [1], the IC50 is 410 nM. In experiment [2], the 50% effect level (ED50) was put at a dose of 10.3 mg/kg.

In experiment [1], `COCC(=O)N(O)C(C)c1ccc2oc(-c3ccccc3)cc2c1` (configuration not stated) showed an IC50 of 160 nM. The ED50 in experiment [2] was 18.6 mg/kg.

For `CCOC(=O)CCC(=O)N(O)C(C)c1ccc2oc(-c3ccccc3)cc2c1` (configuration not stated), in experiment [1], inhibition was half-maximal at 50 nM (IC50).

On to `CC(=O)OCC(=O)N(O)C(C)c1ccc2oc(-c3ccccc3)cc2c1` (configuration not stated), for which the IC50 in experiment [1] was determined as 160 nM. In experiment [2], this compound returned an inhibition of 18.9%.

With `COc1ccc2cc(-c3cc4cc(C(C)N(O)C(C)=O)ccc4o3)ccc2c1` (configuration not stated), in experiment [1], the IC50 was determined as 120 nM. The inhibition in experiment [2] stood at 25.6%.

Turning to `CC(c1ccc2oc(-c3ccccc3)cc2c1)N(O)C(=O)c1ccccc1` (configuration not stated), in experiment [2], the inhibition came out at 46.2%.

Compound `CCCCc1cc2cc(C(C)N(O)C(C)=O)ccc2o1` (configuration not stated) gave an IC50 in experiment [1] of 50 nM. Besides, the inhibition in experiment [2] is 41.4%.

`COc1cc(-c2cc3cc(C(C)N(O)C(C)=O)ccc3o2)cc(OC)c1OC` (configuration not stated) gave an IC50 in experiment [1] of 310 nM. This compound also came in with an inhibition in experiment [2] of 42.1%.

As for `COC(=O)CCCC(=O)N(O)C(C)c1ccc2oc(-c3ccccc3)cc2c1` (configuration not stated), in experiment [1], the IC50 came out at 60 nM.

`COc1cccc(OC)c1C(=O)N(O)C(C)c1ccc2oc(-c3ccccc3)cc2c1` (configuration not stated) showed an IC50 in experiment [1] of 3000 nM.

`COc1ccc(C(=O)N(O)C(C)c2ccc3oc(-c4ccccc4)cc3c2)cc1OC` (configuration not stated) gave an IC50 in experiment [1] of 200 nM.

`CC(c1cc2ccccc2s1)N(O)C(N)=O` (configuration not stated) yielded an ED50 in experiment [2] of 2.71 mg/kg.

With `COc1cc(-c2cc3cc(C(C)N(O)C(N)=O)ccc3o2)cc(OC)c1OC` (configuration not stated), the IC50 in experiment [1] was 50 nM. It took a dose of 17.5 mg/kg to reach the 50% effect level in experiment [2] (ED50).

Take `CC(c1ccc2oc(-c3ccccc3)cc2c1)N(O)C(=O)c1cccs1` (configuration not stated): the IC50 in experiment [1] turned out to be 250 nM. In experiment [2], this compound showed an inhibition of 29.1%.

In turn, `CCCCCCCCCCc1cc2cc(C(C)N(O)C(C)=O)ccc2o1` (configuration not stated) had an IC50 in experiment [1] of 410 nM. The compound further registered an inhibition in experiment [2] of 19.5%.

The compound `COC(=O)CCCC(=O)N(O)C(C)c1ccc2oc(-c3cc(OC)c(OC)c(OC)c3)cc2c1` (configuration not stated) yielded an IC50 in experiment [1] of 40 nM. The same compound came in with an inhibition in experiment [2] of 42.1%.

In experiment [1], `CCCCCCCCCCc1cc2cc(C(C)N(O)C(=O)CCCC(=O)OC)ccc2o1` (configuration not stated) returned an IC50 of 150 nM. Also, the inhibition in experiment [2] came out at 37.3%.
